Bioassay records as filed in PubChem BioAssay.
MrgX1 ag: agonists of human MrgX1 receptor; Q96LB2; MrgX1-HEK293 cells, Fluo-4 calcium fluorescence, agonist mode; active compounds read high; B-score at 10 µM; hit rate 0.44% among 310,000;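 active = calcium response B-score plate-corrected fluorescence ratio at least 3 library SD, with starting fluorescence B-score inside 5 SD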
Target sequence (Q96LB2 whole entry, looked up): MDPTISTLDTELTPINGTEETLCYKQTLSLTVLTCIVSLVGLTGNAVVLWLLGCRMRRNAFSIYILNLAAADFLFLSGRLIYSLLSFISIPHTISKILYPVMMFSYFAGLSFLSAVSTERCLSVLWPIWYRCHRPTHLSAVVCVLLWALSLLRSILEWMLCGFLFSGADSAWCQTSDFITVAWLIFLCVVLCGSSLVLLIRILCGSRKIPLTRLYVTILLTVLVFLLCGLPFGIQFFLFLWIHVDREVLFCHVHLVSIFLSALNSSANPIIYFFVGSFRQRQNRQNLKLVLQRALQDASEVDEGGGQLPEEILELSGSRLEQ
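Material: MrgX1-expressing HEK293 cells / Dosing: compound as first of three additions / Incubation: overnight seeding, then 1 h dark dye loading / Signal: Fluo-4 NW calcium fluorescence / Evaluation: B-scored fluorescence response ratio / Benchmarks: positive and negative control wells on each plate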
RGS4 block: human RGS4 inhibition | P49798 | HEK293 M3R/RGS4 inducible, Fluo-4 calcium flux; active compounds read high; triggered by carbachol at its EC20 | B-score at 10 µM | hit rate 0.45% among 310,000;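 active = B-score, a plate-corrected calcium signal, over three deviations above library mean, with baseline fluorescence within five deviations of library mean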;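 note: RGS4 expression induced by doxycycline in cells with stable M3 receptor; B-score is computed from the integrated fluorescence ratio over baseline after carbachol; higher B-score means a larger calcium signal and so more RGS4 inhibition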
Target sequence (P49798 whole entry, looked up): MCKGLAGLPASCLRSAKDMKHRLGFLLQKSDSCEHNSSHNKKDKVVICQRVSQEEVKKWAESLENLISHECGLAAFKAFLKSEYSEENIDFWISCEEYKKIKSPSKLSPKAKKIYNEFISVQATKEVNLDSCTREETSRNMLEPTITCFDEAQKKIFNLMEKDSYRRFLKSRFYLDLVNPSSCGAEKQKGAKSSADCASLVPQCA
MrgX1 allo act: allosterically activates human MrgX1 receptor signaling. hit rate 0.63% among 310,000. B-score at 10 µM. AID 588675. MrgX1-HEK293, Fluo-4 calcium flux, FDSS; active compounds read high. Q96LB2;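 active = plate-corrected calcium response at least 3 library SD above typical, normal starting fluorescence, not activating the receptor alone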;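 note: compound read alongside a low EC10 to EC30 dose of BAM8-22 agonist; peak minus trough fluorescence over baseline measured at the second addition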
RGS4 pot: potentiators or activators of RGS4 | HEK293 M3R/inducible RGS4, carbachol calcium flux Fluo4; active compounds read low | B-score at 10 µM | hit rate 0.92% among 310,000;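 active = B-score of the integrated calcium signal more than 4 SD below the library mean, with starting fluorescence not abnormally high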;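 note: negative B-score means reduced calcium response which marks RGS4 activation or potentiation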
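Detection: kinetic calcium fluorescence imaging with Fluo4-AM dye, 2 µM / Material: HEK293 cells with stable M3R and inducible RGS4 / Schedule: recording 10 s baseline at 1 Hz, 100 s post-agonist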
MrgX1 antag: antagonists of human MrgX1 receptor; Q96LB2; MRGX1-HEK293 calcium flux, Fluo-4, BAM8-22 antagonism; active compounds read low; B-score at 10 µM; hit rate 1.3% among 310,000;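 active = calcium-response B-score plate-corrected more than 3 library SD below zero, starting fluorescence within 5 deviations, no agonist response on first addition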;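 note: peak minus trough fluorescence over baseline after final BAM8-22 challenge near maximal dose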
RGS4 block valid: RGS4 inhibitor validation | hit rate 65% among 1,700 | AID 492999 | shares compounds with RGS4 block | HEK293 M3R/RGS4, carbachol calcium Fluo-4 fluorescence; carbachol added at its EC20; 0 = buffer wells, 100 = carbachol control | calcium response, % at 10 µM;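 active = duplicate-averaged calcium response above the buffer-only control mean plus 5 SD of those controls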;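 note: integrated fluorescence ratio F max minus min over baseline F0; higher response in RGS4-induced cells means RGS4 inhibition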
M3R Ca ctr: non-induced cell nonspecific activity of RGS4 inhibitors; shares compounds with RGS4 block; HEK293 M3R non-induced, carbachol calcium Fluo-4; submaximal (EC20) carbachol stimulus; buffer wells 0%, carbachol control wells 100%; activity (percent), % at 10 µM; hit rate 20% among 1,900; call rule not given here;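 note: RGS4 induction absent so cells express M3R without RGS4; higher means more calcium signal and flags a non-specific hit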
M3R basal Ca ctr: signal in non-induced cells without carbachol, RGS4 inhibitor counter-screen. shares compounds with RGS4 block. HEK293 M3R/RGS4 non-induced, Fluo-4 calcium, no carbachol; normalised: buffer wells 0%, carbachol wells 100%. calcium response (agonist-mode artifact), % at 10 µM. hit rate 22% among 1,900. AID 493001;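 active = duplicate-averaged calcium rise in uninduced cells above buffer wells' mean plus 5 SD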
* hit, by the source's call. Compounds with a hit are over-represented: about 3.5% of the library has one in this group of screens.

How did Fc1ccc(OCc2nc3ccccc3s2)cc1 do in these assays?
MrgX1 ag: inactive; RGS4 block: inactive; MrgX1 allo act: inactive; RGS4 pot: inactive; MrgX1 antag: inactive

Results for O=C(NCCO)c1ccc2nc(-c3ccco3)c(-c3ccco3)nc2c1 ?
MrgX1 ag: inactive; RGS4 block: inactive; MrgX1 allo act: inactive; RGS4 pot: inactive; MrgX1 antag: inactive

What do the screens show for `Cc1ccccc1CSCCNC(=O)Nc1ccccc1`?
MrgX1 ag: inactive; RGS4 block: inactive; MrgX1 allo act: inactive; RGS4 pot: inactive; MrgX1 antag: inactive

What do the screens show for `CCOc1ccc(N(CC(=O)N2CCN(c3ccc(F)cc3)CC2)S(=O)(=O)c2c(C)noc2C)cc1`?
MrgX1 ag: inactive; RGS4 block: inactive; MrgX1 allo act: inactive; RGS4 pot: inactive; MrgX1 antag: inactive

What do the screens show for `O=C1N/C(=N/O)S/C1=C/c1cccnc1`?
MrgX1 ag: inactive; RGS4 block: inactive; MrgX1 allo act: inactive; RGS4 pot: inactive; MrgX1 antag: inactive

How did Cc1ccc2oc(C(=O)N3CCC(O)(c4ccccc4)CC3)c(C)c2c1 do in these assays?
MrgX1 ag: inactive; RGS4 block: inactive; MrgX1 allo act: inactive; RGS4 pot: inactive; MrgX1 antag: inactive

How did CCCN(CC#CC(O)(c1ccccc1)c1cccnc1)CCC (stereo not given) do in these assays?
MrgX1 ag: inactive; RGS4 block: inactive; MrgX1 allo act: inactive; RGS4 pot: inactive; MrgX1 antag: inactive

How did Cc1cccn2c(=O)c(C=NCc3ccccc3)c(NCCO)nc12 do in these assays?
MrgX1 ag: inactive; RGS4 block: inactive; MrgX1 allo act: inactive; RGS4 pot: inactive; MrgX1 antag: inactive

Results for CNc1nc2c(N)ncnc2n1[C@H]1O[C@@H](CO)[C@H](O)[C@@H]1O ?
MrgX1 ag: inactive; RGS4 block: 6.84*; MrgX1 allo act: inactive; RGS4 pot: inactive; MrgX1 antag: inactive; RGS4 block valid: 13.0%*; M3R Ca ctr: 35.5%*; M3R basal Ca ctr: inactive

Results for COc1ccc(S(=O)(=O)Nc2ccccc2)cc1 ?
MrgX1 ag: inactive; RGS4 block: inactive; MrgX1 allo act: inactive; RGS4 pot: inactive; MrgX1 antag: inactive

How did O=C(NC(C(=O)c1ccccc1)N1CCOCC1)c1ccccc1 (stereo not given) do in these assays?
MrgX1 ag: inactive; RGS4 block: inactive; MrgX1 allo act: inactive; RGS4 pot: inactive; MrgX1 antag: inactive

Results for Cc1ccc(S(=O)(=O)NCCCNS(=O)(=O)c2ccccc2)cc1 ?
MrgX1 ag: inactive; RGS4 block: inactive; MrgX1 allo act: inactive; RGS4 pot: inactive; MrgX1 antag: inactive

How did Cc1ccc(CN(CC(=O)NCCc2ccccc2)C(=O)c2csnn2)cc1 do in these assays?
MrgX1 ag: inactive; RGS4 block: inactive; MrgX1 allo act: inactive; RGS4 pot: inactive; MrgX1 antag: inactive

How did CCOC(=O)/C=C/C(=O)Nc1ccc(S(=O)(=O)Nc2nccs2)cc1 do in these assays?
MrgX1 ag: inactive; RGS4 block: 5.02*; MrgX1 allo act: inactive; RGS4 pot: inactive; MrgX1 antag: inactive; RGS4 block valid: 23.0%*; M3R Ca ctr: inactive; M3R basal Ca ctr: inactive

How did N#C/C(=C\c1ccc(OC(F)F)cc1)C(=O)N1CCCCC1 do in these assays?
MrgX1 ag: inactive; RGS4 block: 5.85*; MrgX1 allo act: inactive; RGS4 pot: inactive; MrgX1 antag: inactive; RGS4 block valid: 16.0%*; M3R Ca ctr: inactive; M3R basal Ca ctr: inactive

Results for O=C(N/N=C/c1ccc(-c2ccc([N+](=O)[O-])cc2)o1)[C@H]1C[C@@H]1c1ccccc1 ?
MrgX1 ag: inactive; RGS4 block: inactive; MrgX1 allo act: inactive; RGS4 pot: inactive; MrgX1 antag: inactive; RGS4 block valid: inactive; M3R Ca ctr: inactive; M3R basal Ca ctr: 39.0%*

Results for O=C1NC(=O)/C(=C/c2ccc(-c3cc(C(=O)O)ccc3Cl)o2)S1 ?
MrgX1 ag: inactive; RGS4 block: 6.16*; MrgX1 allo act: inactive; RGS4 pot: inactive; MrgX1 antag: inactive; RGS4 block valid: 12.5%*; M3R Ca ctr: inactive; M3R basal Ca ctr: inactive

Results for CCCCC1=CC2=C(c3ccco3)C(=O)C(C)(OC(=O)c3ccc(OC)cc3)C(=O)C2=CN1CCOC (stereo not given) ?
MrgX1 ag: inactive; RGS4 block: 4.91*; MrgX1 allo act: inactive; RGS4 pot: inactive; MrgX1 antag: inactive; RGS4 block valid: 22.0%*; M3R Ca ctr: 33.5%*; M3R basal Ca ctr: inactive

What do the screens show for `O=C(CN1C2CCCC1CC(NC(=O)C1CCCCC1)C2)Nc1ccccc1` (stereo not given)?
MrgX1 ag: inactive; RGS4 block: inactive; MrgX1 allo act: inactive; RGS4 pot: inactive; MrgX1 antag: inactive

Results for COc1cc(/C=C2/NC(=O)N(c3cccc(Cl)c3)C2=O)ccc1O ?
MrgX1 ag: inactive; RGS4 block: inactive; MrgX1 allo act: inactive; RGS4 pot: inactive; MrgX1 antag: inactive

Results for O=C(NCCN1CCOCC1)C1CCCN(S(=O)(=O)c2ccc(F)cc2)C1 (stereo not given) ?
MrgX1 ag: inactive; RGS4 block: inactive; MrgX1 allo act: inactive; RGS4 pot: inactive; MrgX1 antag: inactive

Results for O=C(O)CC(C(=O)O)n1nc(-c2ccccc2)cc1-c1ccccc1 (stereo not given) ?
MrgX1 ag: inactive; RGS4 block: inactive; MrgX1 allo act: inactive; RGS4 pot: inactive; MrgX1 antag: inactive
